Among the data in ChEMBL document CHEMBL3865796, “Novel (2,6-difluorophenyl)(2-(phenylamino)pyrimidin-4-yl)methanones with restricted conformation as potent non-nucleoside reverse transcriptase inhibitors against HIV-1” (Eur J Med Chem, 2016) are selectivity ratio, EC50 and CC50 values, retold here.

Where only a bound is given, the exact number is not on record here.

Data set [1] in a line: Selectivity index, ratio of CC50 for human MT4 cells to EC50 for wild type HIV-1 3B reverse transcriptase infected in human MT4 cells. In kind it is toxicity, cell-based. Conditions: read-out: Ratio CC50/EC50.
Data set [2] can be described thus: Inhibition of wild type HIV-1 3B reverse transcriptase infected in human MT4 cells assessed as inhibition of viral replication after 5 days by cell titer glo based luciferase reporter gene assay. Particulars: Human immunodeficiency virus 1, 3B, MT4, 120 h. Background: Cellular ATP, detected with luciferase, serves as a proxy for viable cell number.
The nature of data set [3]: Cytotoxicity against human MT4 cells assessed as decrease in cell viability after 5 days by cell titer glo based luciferase reporter gene assay. Type of data set: toxicity. The gist of the method:
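Mock-infected MT-4 cells (pre-treated with RPMI) in complete RPMI (10% FBS, 1% P/S) received 1:3 serial DMSO dilutions of compound, further diluted 200-fold into medium, in a 384-well format. Incubated 5 days at 37 °C in a humidified incubator. Viability was read as CellTiter-Glo luminescence. CC50 is the concentration giving a 50% fall in signal, from a sigmoidal dose-response fit.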

Data set [4] is described as follows: Inhibition of wild type HIV-1 3B reverse transcriptase infected in human MT4 cells assessed as inhibition of virus-induced cytopathic effect after 5 days incubation by Cell Titer Glo luminescence assay. Conditions: Human immunodeficiency virus 1, 3B. A general note: Damage to the host cells serves as the signal in cytopathic effect assays.

What is called EC50 is the midpoint of the concentration-response curve. In general, CC50 refers to the concentration giving 50% cytotoxicity. On to `COc1cc(F)c(C(=O)c2ccnc(Nc3ccc(C#N)cc3)n2)c(F)c1`, for which, in data set [1], the selectivity ratio is over 14200. In addition, in data set [2], the EC50 is 0.004 µM. The CC50 at 120 h in data set [3] was over 57 µM.

As for `N#Cc1ccc(C(=O)c2nccc(Cl)n2)cc1`, the selectivity ratio in data set [1] was under 0.29. Further, in data set [2], the EC50 is over 57 µM. Also, the CC50 at 120 h in data set [3] turned out to be 16.5 µM.

With `N#Cc1ccc(Nc2nccc(C(=O)c3c(F)cc(F)cc3F)n2)cc1`, the selectivity ratio in data set [1] was over 1680. In data set [2], the EC50 stood at 0.034 µM. For the same compound, the CC50 at 120 h in data set [3] is over 57 µM.

In the case of `N#Cc1ccc(Nc2ccnc(C(=O)c3ccc(C#N)cc3)n2)cc1`, the selectivity ratio in data set [1] is over 1.33. The EC50 in data set [2] was 43 µM. Besides, the CC50 at 120 h in data set [3] is over 57 µM.

As for `O=C(c1ccnc(Cl)n1)c1c(F)cc(F)cc1F`, in data set [1], the selectivity ratio was under 0.7. In data set [2], the EC50 is over 57 µM. The cytotoxic concentration (CC50) at 120 h in data set [3] was 40.1 µM.

For `COc1ccc(C(=O)c2ccnc(Nc3ccc(C#N)cc3)n2)cc1`, the results for the EC50 in data set [4] and in data set [2] were 0.239 µM and 0.814 µM, respectively. Besides, the selectivity ratio in data set [1] is over 70. Also, the CC50 at 120 h in data set [3] is over 57 µM.

As for `COc1cc(F)c(C(=O)c2ccnc(Cl)n2)c(F)c1`, in data set [1], the selectivity ratio was 1. For the same compound, the EC50 in data set [2] is over 57 µM. In addition, the CC50 at 120 h in data set [3] was over 57 µM.

For the compound `N#Cc1ccc(Nc2ccnc(C(O)c3ccc(C#N)cc3)n2)cc1` (stereo not given), the selectivity ratio in data set [1] came to 1. Further, the EC50 in data set [2] is over 57 µM. Also, in data set [3], the CC50 at 120 h is over 57 µM.

Take `O=C1Nc2ccc(Cl)cc2[C@@](C#CC2CC2)(C(F)(F)F)O1` [EFAVIRENZ]: in data set [2], the EC50 was determined as 0.001 µM. Further, the CC50 at 120 h in data set [3] worked out at 20.6 µM.

In the case of `N#Cc1ccc(Nc2ncc(Br)c(C(=O)c3ccc(C#N)cc3)n2)cc1`, in data set [1], the selectivity ratio is over 7.7. Moreover, in data set [2], the EC50 was found to be 7.4 µM. The CC50 at 120 h in data set [3] is over 57 µM.

Consider `COc1ccc(C(=O)c2nc(Nc3ccc(C#N)cc3)ncc2Br)cc1`, for which, in data set [1], the selectivity ratio is under 0.04. The EC50 in data set [2] was over 57 µM. For the same compound, the CC50 at 120 h in data set [3] was 2.45 µM.

As to `Cc1cc(C#N)cc(C)c1Oc1nc(Nc2ccc(C#N)cc2)nc(N)c1Br` [ETRAVIRINE], the cytotoxic concentration (CC50) at 120 h in data set [3] stood at 5.88 µM.

Consider `N#Cc1ccc(Nc2nccc(C(=O)c3ccc(C#N)cc3)n2)cc1`, for which, in data set [1], the selectivity ratio was over 12.7. Besides, the EC50 in data set [2] was 4.5 µM. In data set [3], the CC50 at 120 h was over 57 µM.

Consider `N#Cc1cc(F)c(C(=O)c2ccnc(Cl)n2)c(F)c1`, for which the selectivity ratio in data set [1] was under 0.54. The half-maximal effective concentration (EC50) in data set [2] was over 57 µM. In addition, the half-maximal cytotoxic concentration (CC50) at 120 h in data set [3] was determined as 30.5 µM.

Turning to `N#Cc1ccc(C(=O)c2ccnc(Cl)n2)cc1`, the selectivity ratio in data set [1] is under 0.56. The EC50 in data set [2] is over 57 µM. Further, the half-maximal cytotoxic concentration (CC50) at 120 h in data set [3] amounted to 31.9 µM.

Regarding `COc1cc(F)c(C(=O)c2nc(Nc3ccc(C#N)cc3)ncc2Br)c(F)c1`, the selectivity ratio in data set [1] was 561. The EC50 in data set [2] amounted to 0.069 µM. Besides, in data set [3], the CC50 at 120 h is 38.7 µM.

With `O=C(c1ccnc(Cl)n1)c1c(F)cc(Br)cc1F`, the selectivity ratio in data set [1] was found to be 1. Besides, in data set [2], the 50% effective concentration (EC50) was over 57 µM. Further, the CC50 at 120 h in data set [3] was over 57 µM.

Take `COc1ccc(C(=O)c2ccnc(Cl)n2)cc1`: in data set [1], the selectivity ratio was under 0.69. In addition, in data set [2], the 50% effective concentration (EC50) is over 57 µM. Besides, the CC50 at 120 h in data set [3] came to 39.6 µM.

As to `N#Cc1ccc(Nc2nc(C(=O)c3ccc(C#N)cc3)ncc2Br)cc1`, the selectivity ratio in data set [1] is over 2.06. In addition, the EC50 in data set [2] worked out at 27.7 µM. Further, the half-maximal cytotoxic concentration (CC50) at 120 h in data set [3] is over 57 µM.

As to `N#Cc1ccc(Nc2ncc(Br)c(C(=O)c3c(F)cc(O)cc3F)n2)cc1`, the selectivity ratio in data set [1] turned out to be 1. Besides, in data set [2], the half-maximal effective concentration (EC50) was over 57 µM. Further, the CC50 at 120 h in data set [3] was over 57 µM.

As for `N#Cc1ccc(Nc2nccc(C(=O)c3c(F)cc(C#N)cc3F)n2)cc1`, the selectivity ratio in data set [1] was over 1120. Further, the EC50 in data set [2] stood at 0.051 µM. Further, the CC50 at 120 h in data set [3] was over 57 µM.

`N#Cc1ccc(Nc2cc(F)c(C(=O)c3ccnc(Nc4ccc(C#N)cc4)n3)c(F)c2)cc1`: the selectivity ratio in data set [1] came to 167. The EC50 in data set [2] amounted to 0.31 µM. Also, the 50% cytotoxic concentration (CC50) at 120 h in data set [3] was 51.9 µM.

For `COc1cc(F)c(C(=O)c2nc(Nc3ccc(C#N)cc3Br)ncc2Br)c(F)c1`, the selectivity ratio in data set [1] is over 3.02. Further, the EC50 in data set [2] came to 18.9 µM. Besides, the CC50 at 120 h in data set [3] was over 57 µM.

Regarding `N#Cc1ccc(Nc2nccc(C(O)c3ccc(C#N)cc3)n2)cc1` (stereo not given), the selectivity ratio in data set [1] was over 15.4. Further, in data set [2], the EC50 came to 3.7 µM. For the same compound, the CC50 at 120 h in data set [3] was over 57 µM.
